Compounds with a hit are over-represented: about 1.2% of the library has one in this group of screens.
proCasp3 act = activators of human procaspase-3 D3A mutant, primary screen, biochemical, absorbance, PC-3 D3A mutant, single concentration; Caspase-3 (Homo sapiens), P42574; recombinant procaspase-3 D3A, Ac-DEVD-pNA absorbance 405 nm; 330,000 compounds, 0.11% hits; AID 463141, 2010; activation, % at 8.5 µM;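 active = activation above the mean of all tested compounds plus 3 SD, cut at about 21% in these data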
Target sequence (P42574 whole entry D9A/D28A/D175A): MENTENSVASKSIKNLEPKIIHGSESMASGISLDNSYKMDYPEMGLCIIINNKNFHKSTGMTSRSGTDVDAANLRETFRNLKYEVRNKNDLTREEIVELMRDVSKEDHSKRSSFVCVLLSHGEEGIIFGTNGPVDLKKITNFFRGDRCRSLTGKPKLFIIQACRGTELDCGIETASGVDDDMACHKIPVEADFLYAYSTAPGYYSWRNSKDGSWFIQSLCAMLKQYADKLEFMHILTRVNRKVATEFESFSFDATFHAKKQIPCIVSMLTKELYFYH
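Assay system – Procaspase-3 D3A mutant · Benchmarks – DMSO low control, extra-enzyme high control · Technique – 405 nm absorbance of p-nitroaniline, reads at 0 and 120 min · Doses – 8.5 µM nominal · Measure – % activation between DMSO and enzyme-spiked controls · Also added – Ac-DEVD-pNA chromogenic peptide substrate · Schedule – 1 h compound preincubation, 2 h substrate hydrolysis at 25 °C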
bovine MsrA act = bovine MsrA enzyme activators, primary screen, biochemical, absorbance, HTS; Methionine sulfoxide reductase A (Bos taurus); purified bovine MsrA, absorbance read-out; activation, % at 10.6 µM; 360,000 compounds, 0.3% hits; AID 602163, 2012; in the data active = activation above about 7.5%
proCasp7 act = procaspase-7 activators, primary screen, counter-screen for procaspase-3 activator project, biochemical, absorbance, HTS, human; recombinant procaspase-7, Ac-DEVD-pNA absorbance 405 nm; D23A/D198A/D206A triple mutant, cannot self-cleave; scale: DMSO 0, 5 µM enzyme 100; activation, % at 8.5 µM; 330,000 compounds, 0.093% hits;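 active = percent activation above the screen-wide mean plus 3 SD, cut at about 25% in these data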
Target sequence (P55210 whole entry D23A/D198A/D206A): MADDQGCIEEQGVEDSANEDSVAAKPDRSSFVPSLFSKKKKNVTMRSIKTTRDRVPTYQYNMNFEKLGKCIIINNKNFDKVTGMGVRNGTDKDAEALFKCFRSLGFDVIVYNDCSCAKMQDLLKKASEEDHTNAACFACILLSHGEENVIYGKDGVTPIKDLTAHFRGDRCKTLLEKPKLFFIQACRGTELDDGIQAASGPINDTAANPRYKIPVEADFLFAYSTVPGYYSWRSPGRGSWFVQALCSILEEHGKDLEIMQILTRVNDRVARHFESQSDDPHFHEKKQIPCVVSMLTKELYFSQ
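Assay system: Uncleavable procaspase-7 mutant enzyme; Input: 2 µM procaspase-7 mutant as dispensed; Also added: DEVD-pNA substrate; Medium: Zinc-free HEPES pH 7.4 with 300 mM NaCl, 0.01% Triton X-100; Timing: 1 h compound preincubation, 2 h substrate cleavage, 25 °C; Measured by: Epi-absorbance of released pNA at 405 nm, two timepoints.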
MsrA inh = bovine MsrA enzyme inhibitors, primary screen, biochemical, absorbance, HTS. 360,000 compounds, 0.75% hits. purified bovine MsrA, absorbance read-out. inhibition, % at 15.5 µM. Methionine sulfoxide reductase A (Bos taurus). AID 651718, 2012
MsrA inh confirm = bovine MsrA inhibitors, retest, confirmation, biochemical, absorbance, HTS; 2,300 compounds, 41% hits; shares compounds with MsrA inh; purified bovine MsrA, absorbance read-out; inhibition, % at 15.5 µM;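 also: coupled to thioredoxin reductase with NADPH and selenocystamine and DMSO as substrate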
Each line names hits and unclear results; the compound was inactive in the other large screens (follow-up assays come after a bar, where shown); ! = not active in a repeat. Rule as the data show it, unless noted: active = inhibition above about 4.5%; inactive = the rest.

CCN(CC)c1ccc(-c2nnc(SCC(=O)N(CCOC)c3c(N)n(CC(C)C)c(=O)[nH]c3=O)o2)cc1	MsrA inh 5.3 | MsrA inh confirm inactive
O=C1c2ccccc2-c2cccnc21	none
COc1ccc2cc3[n+](cc2c1OC)CCc1cc2c(cc1-3)OCO2	MsrA inh 6.6! | MsrA inh confirm 5.4
O=C(NCc1cccnc1)c1cccc(Cl)c1	none
CCOC(=O)CC(=O)CSc1nc2c(sc(=S)n2-c2ccccc2)c(=O)[nH]1	MsrA inh 6.0 | MsrA inh confirm inactive
Cc1ccc(/C=N/NC(=O)c2cccnc2)o1	none
CSc1nc2[nH]c3c(c2c2nnnn12)CCCC3	MsrA inh 12 | MsrA inh confirm 10
CN1OC[C@@H]2CN3C(=Nc4cc(C(F)(F)F)cc(C(F)(F)F)c4)Sc4ccccc4[C@@H]3C[C@@H]21	none (no result: proCasp3 act, bovine MsrA act, proCasp7 act)
CNC1=C(N(C(C)=O)c2ccc(Br)cc2)C(=O)c2ccccc2C1=O	MsrA inh 36 | MsrA inh confirm 5.5
O=C(Nc1cccc(C(=O)O)c1)/C(=C\c1ccc2c(c1)OCO2)NC(=O)c1ccc(Br)cc1	MsrA inh 6.1 | MsrA inh confirm inactive
CCOC(=O)c1nnn(-c2nonc2-n2cccc2)c1CN1CCC(C)CC1	none
Cc1ccc2[nH]c(=O)c(CN(Cc3cccnc3)Cc3nnnn3CCN3CCOCC3)cc2c1	MsrA inh 5.1 | MsrA inh confirm inactive
COC(=O)[C@@H](Cc1ccccc1)N[C@H](/C=C/c1ccccc1)[C@@H](O)Cc1ccccc1	none (no result: proCasp3 act, bovine MsrA act, proCasp7 act)
O=C(C(=O)N1CCC(CNC(=O)c2sc3ccccc3c2Cl)CC1)c1cccs1	none (no result: proCasp3 act, bovine MsrA act, proCasp7 act)
CCOc1ccc(/C=C(\C)C(=O)c2c(C)cc(C)[nH]c2=O)cc1	MsrA inh 6.2 | MsrA inh confirm inactive
Cc1ccc(NC2=CC(=O)C(=O)c3ccccc32)c(C)c1	none
C(=C\c1ccccc1)/CN1CCN(C(c2ccccc2)c2ccccc2)CC1	none
CC1(C)CC(=O)C2=C(C1)Nc1ccccc1NC2c1ccc2c(c1)OCO2 (stereo not given)	MsrA inh 6.6 | MsrA inh confirm inactive
O=C(Nc1cccc(C(=O)O)c1)/C(=C\c1ccc2c(c1)OCO2)NC(=O)c1ccccc1	MsrA inh 5.5 | MsrA inh confirm inactive
COC(=O)c1cc2c(c3c4cc(OC)ccc4n(S(=O)(=O)c4cccc(C)c4)c13)C(=O)N(C)C2	none (no result: proCasp3 act, bovine MsrA act, proCasp7 act)
O=C(N[C@H](C(=O)N1CCC[C@H]1C(=O)NC1CCCC1)C1CCCCC1)c1ccco1	none (no result: proCasp3 act, bovine MsrA act, proCasp7 act)
CCN(CC)C(=O)c1ccc2nc(-c3ccccc3)c(-c3ccccc3)nc2c1	none
Cc1nn(C)c(C)c1NC(=O)CCSc1nc(-c2ccco2)cc(C(F)(F)F)n1	none
Cc1c(N=C/C=C2/N(C)c3ccccc3C2(C)C)c(=O)n(-c2ccccc2)n1C	MsrA inh 5.7! | MsrA inh confirm inactive
O=C(N/N=C/c1c[nH]c2ccccc12)c1ccn(Cc2ccc(Cl)cc2Cl)n1	none
COc1ccc(NC(=O)c2cccn(CC=C(C)C)c2=O)cc1	MsrA inh 4.7 | MsrA inh confirm inactive
COc1ccc(/C=N/NC(=O)c2[nH]c3ccc(Cl)cc3c2-c2ccccc2)c(C(=O)O)c1OC	MsrA inh 5.2 | MsrA inh confirm 6.5
Fc1ccccc1Nc1n[nH]c(=S)s1	none
Cn1ccc(C(=O)N/N=C/c2c[nH]c3ccccc23)n1	MsrA inh 5.7 | MsrA inh confirm inactive
CCN(C(=O)CSc1nc2nc(C)cc(C)n2n1)c1ccccc1	MsrA inh 4.8 | MsrA inh confirm inactive
CC(=O)Nc1cc2nc3ccccc3oc-2cc1=O	none (no result: proCasp3 act, bovine MsrA act, proCasp7 act)
O=S(=O)(O)c1ccc(N2N=C(c3ccccc3)CC2c2ccccc2)cc1 (stereo not given)	MsrA inh 5.8 | MsrA inh confirm inactive
COC(=O)c1ccc(OCCOc2ccccc2)cc1	none
O=C(NCc1cccnc1)c1ccc(=O)oc1	MsrA inh 8.3 | MsrA inh confirm 8.4
COC(=O)c1cc2c(c3c4ccccc4n(S(C)(=O)=O)c13)C(=O)N(Cc1ccccc1)C2	none (no result: proCasp3 act, bovine MsrA act, proCasp7 act)
CC(=O)Nc1cccc(C(=O)N/N=C/c2c[nH]c3ccccc23)c1	MsrA inh 5.8 | MsrA inh confirm inactive
COCCN(C(=O)CSc1nnc(-c2ccc(C)c(C)c2)o1)c1c(N)n(CC(C)C)c(=O)[nH]c1=O	none
CC(Sc1ncnc2sc(-c3ccccc3)cc12)C(=O)N1CCNC1=O (stereo not given)	none
O=C(N/N=C/c1ccc(-c2ccccc2[N+](=O)[O-])o1)c1cccnc1	MsrA inh 7.1 | MsrA inh confirm inactive
O=C(N/N=C/c1cnc(N2CCCCC2)s1)c1ccc(Cl)cc1	none
C=CCn1cccc(C(=O)Nc2ccc(OC)cc2)c1=O	none
O=C(O)c1cccc(NC2=C(Cl)C(=O)c3ccccc3C2=O)c1	MsrA inh 4.9 (no result: proCasp3 act, proCasp7 act) | MsrA inh confirm inactive
CCN(CC)C(=O)c1ccc2nc3ccccc3nc2c1	MsrA inh 5.6 | MsrA inh confirm inactive
Cc1cc(C)c(CN2CCN(C(=O)Cn3cc(C)c(=O)[nH]c3=O)CC2)c(C)c1	none (no result: proCasp3 act, bovine MsrA act, proCasp7 act)
O=C(Nc1ccccc1)N1CCN(c2nc3ccccc3s2)CC1	none
Cc1ccc(/C=N\NC(=O)/C(=C\Nc2nccc(C)n2)NC(=O)c2ccccc2)cc1	MsrA inh 5.9 | MsrA inh confirm 6.0
CS(=O)(=O)N1CCN(c2ccc([N+](=O)[O-])c(NCc3cccnc3)c2)CC1	MsrA inh 5.6 | MsrA inh confirm inactive
CS/C(Nc1cc(Cl)ccc1Cl)=C(/C#N)C(=O)c1ccco1	MsrA inh 5.0 | MsrA inh confirm inactive
O=C(N/N=C\c1cn(-c2ccccc2)nc1-c1ccccc1)c1ccc(Br)o1	MsrA inh 6.4 | MsrA inh confirm inactive
CCOc1ccccc1Nc1cc2n(c(=O)n1)CCc1cc(OC)c(OC)cc1-2	MsrA inh 6.9 | MsrA inh confirm inactive
COc1ccc(NC(=O)N(C)C[C@@H]2OCCCC[C@@H](C)Oc3ccc(NS(C)(=O)=O)cc3C(=O)N([C@H](C)CO)C[C@@H]2C)cc1	none (no result: proCasp3 act, bovine MsrA act, proCasp7 act)
C[C@H]1CN([C@@H](C)CO)C(=O)CCCn2cc(nn2)CO[C@@H]1CN(C)S(=O)(=O)c1cn(C)cn1	none (no result: proCasp3 act, bovine MsrA act, proCasp7 act)
Cc1nnc(N/N=C\c2ccc(-c3cccc(C(=O)O)c3)o2)n1N	MsrA inh 5.0 | MsrA inh confirm 6.0

Screening results deposited in PubChem BioAssay by The Scripps Research Institute Molecular Screening Center.
